Key:
Format in all cases: functional
Details in all cases: Homo sapiens
COLO 205 = assay: Tested in vitro for cytotoxicity in COLO 205 cell lines
Summary of the method: (§1)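 Compounds dissolved in DMSO, then diluted 500-fold into aqueous medium. The resulting aqueous solutions or suspensions were added to the cultured human tumour cell lines, and the cells were exposed for 48 h. Growth was read colorimetrically in one of two ways: a metabolic assay in which viable cells reduce a tetrazolium salt to a formazan dye, or a protein stain for total cellular protein.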

CAKI-1 = assay: Tested in vitro for cytotoxicity in CAKI-1 cell lines; summary of the method: as §1
SF-268 = assay: Tested in vitro for cytotoxicity in SF-268 cell lines; summary of the method: as §1
A549 = assay: Tested in vitro for cytotoxicity in A549/ATCC cell lines; summary of the method: as §1
DMS-114 = assay: Tested in vitro for cytotoxicity in DMS114 cell lines; summary of the method: as §1
CCRF-CEM = assay: Tested in vitro for cytotoxicity in CCRF-CEM cell lines; summary of the method: as §1
IGROV-1 = assay: Tested in vitro for cytotoxicity in IGROV1 cell lines; summary of the method: as §1
Malme-3M = assay: Tested in vitro for cytotoxicity in MALME-3M; summary of the method: as §1

| Compound | GI50 (COLO 205) [µM] | GI50 (CAKI-1) [µM] | GI50 (SF-268) [µM] | GI50 (A549) [µM] | GI50 (DMS-114) [µM] | GI50 (CCRF-CEM) [µM] | GI50 (IGROV-1) [µM] | GI50 (Malme-3M) [µM] |
| --- | --- | --- | --- | --- | --- | --- | --- | --- |
| COC[n+]1ccc2c(C)c3[nH]c4ccc(OC)cc4c3c(C)c2c1 | 2.68 | 20.2 | 0.818 | 13.7 | 1.32 | 6.86 | 27.8 | 1.92 |
| COCN1C=Cc2c(c(C)c3c([nH]c4ccccc43)c2C)C1 | 8.68 | 11.1 | 8.02 | 5.06 | 10.4 | 4.98 | 5.88 | 8.87 |
| Cc1c2ccncc2c(C)c2c1[nH]c1ccccc12 [ELLIPTECINE] | 0.588 | 1.01 | 0.816 | 0.41 | 0.552 | 0.415 | 0.862 | 2.52 |
| CSC[n+]1ccc2c(C)c3[nH]c4ccccc4c3c(C)c2c1 | 2.48 | 19.6 | 0.726 | 5.23 | 2.67 | 5.02 | 18.2 | 1.99 |
| COC[n+]1ccc2c(C)c3[nH]c4ccccc4c3c(C)c2c1 | 4.7 | 19.2 | 0.679 | 1.79 | 2.28 | 14.6 | 9.2 | 0.647 |
| COC(=O)C[n+]1ccc2c(C)c3[nH]c4ccccc4c3c(C)c2c1 | > 100 |  | 12.8 | > 100 | > 100 | > 100 | > 100 | > 100 |
| Cc1c2cc[n+](CC#N)cc2c(C)c2c1[nH]c1ccccc12 | 34.6 | > 100 | 13 | 97.5 | 44.7 | 100 | 35.6 | 27.2 |

From ChEMBL document CHEMBL1127574, “Design and synthesis of ellipticinium salts and 1,2-dihydroellipticines with high selectivities against human CNS cancers in vitro” (1994)
